From ChEMBL document CHEMBL1255417, “Correlation between in vitro activity of posaconazole and in vivo efficacy against Rhizopus oryzae infection in mice” (Antimicrob Agents Chemother, 2010)
≈ marks a conversion by molar mass, not a printed value. Calls of active or inactive are those of the source. The calls are words filed in the database; no cut-off is given here.

Tests used:
Rhizopus arrhizus [1] = assay: Antifungal activity against drug-susceptible Rhizopus oryzae UTHSC 06-3913 by broth microdilution method; format: functional
Outline: (§1)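 Posaconazole MIC in ug/ml, determined by broth microdilution following the CLSI guidelines for moulds (M38-A2).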

Rhizopus arrhizus [2] = assay: Antifungal activity against drug-susceptible Rhizopus oryzae UTHSC 06-89 by broth microdilution method; format: functional
Rhizopus arrhizus [3] = assay: Antifungal activity against drug-susceptible Rhizopus oryzae UTHSC 2868 by broth microdilution method; format: functional
Rhizopus arrhizus [4] = assay: Antifungal activity against drug-susceptible Rhizopus oryzae UTHSC 06-4035 by broth microdilution method; format: functional; outline: as §1
Rhizopus arrhizus [5] = assay: Antifungal activity against drug-susceptible Rhizopus oryzae UTHSC 05-1817 by broth microdilution method; format: functional
Outline: (§2)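 CLSI broth microdilution for filamentous fungi (M38-A2); MIC recorded in µg/ml against clinical isolates; breakpoints applied at 24 h.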

Rhizopus arrhizus [6] = assay: Antifungal activity against drug-susceptible Rhizopus oryzae UTHSC 06-1301 by broth microdilution method; format: functional; outline: as §1
Rhizopus arrhizus [7] = assay: Antifungal activity against drug-susceptible Rhizopus oryzae UTHSC 05-3580 by broth microdilution method; format: functional; outline: as §1
Rhizopus arrhizus [8] = assay: Antifungal activity against drug-susceptible Rhizopus oryzae UTHSC 04-1220 by broth microdilution method; format: functional; outline: as §2
Rhizopus arrhizus [9] = assay: Antifungal activity against drug-susceptible Rhizopus oryzae UTHSC 06-2374 by broth microdilution method; format: functional; outline: as §1
Rhizopus arrhizus [10] = assay: Antifungal activity against drug-susceptible Rhizopus oryzae UTHSC 06-3827 by broth microdilution method; format: functional; outline: as §1
Rhizopus arrhizus [11] = assay: Antifungal activity against drug-susceptible Rhizopus oryzae UTHSC 03-299 by broth microdilution method; format: functional; outline: as §2
Rhizopus arrhizus [12] = assay: Antifungal activity against drug-susceptible Rhizopus oryzae UTHSC 05-1679 by broth microdilution method; format: functional; outline: as §2
Rhizopus arrhizus [13] = assay: Antifungal activity against drug-intermediate Rhizopus oryzae UTHSC 03-285 by broth microdilution method; format: functional
Outline: (§3)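 Broth microdilution MIC in µg/ml, run per the CLSI (formerly NCCLS) guideline for filamentous fungi, M38-A2.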

Rhizopus arrhizus [14] = assay: Antifungal activity against drug-intermediate Rhizopus oryzae UTHSC 07-365 by broth microdilution method; format: functional; outline: as §3
Rhizopus arrhizus [15] = assay: Antifungal activity against drug-susceptible Rhizopus oryzae UTHSC 06-3913 at 5 ug by disk diffusion assay; format: functional; conditions: read-out: DIZ
Outline: (§4)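 Neo-Sensitabs tablet diffusion on Mueller-Hinton agar, run per the mould guidelines. Tablets are 9 mm in diameter and carry 5 ug posaconazole. The read-out is the inhibition zone diameter in mm.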

Rhizopus arrhizus [16] = assay: Antifungal activity against drug-susceptible Rhizopus oryzae UTHSC 04-2159 at 5 ug by disk diffusion assay; format: functional; conditions: read-out: DIZ
Outline: (§5)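 Neo-Sensitabs tablet diffusion on Mueller-Hinton agar, following guidelines for molds; 9 mm tablets containing 5 µg posaconazole; inhibition zone diameter measured in mm; zone breakpoints applied at 24 h.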

Rhizopus arrhizus [17] = assay: Antifungal activity against drug-susceptible Rhizopus oryzae UTHSC 03-547 at 5 ug by disk diffusion assay; format: functional; conditions: read-out: DIZ; outline: as §5
Rhizopus arrhizus [18] = assay: Antifungal activity against drug-susceptible Rhizopus oryzae UTHSC 03-3110 at 5 ug by disk diffusion assay; format: functional; conditions: read-out: DIZ; outline: as §5
Rhizopus arrhizus [19] = assay: Antifungal activity against drug-susceptible Rhizopus oryzae UTHSC 05-1817 at 5 ug by disk diffusion assay; format: functional; conditions: read-out: DIZ; outline: as §5
Rhizopus arrhizus [20] = assay: Antifungal activity against drug-susceptible Rhizopus oryzae UTHSC 05-3580 at 5 ug by disk diffusion assay; format: functional; conditions: read-out: DIZ; outline: as §4
Rhizopus arrhizus [21] = assay: Antifungal activity against drug-susceptible Rhizopus oryzae UTHSC 06-2374 at 5 ug by disk diffusion assay; format: functional; conditions: read-out: DIZ; outline: as §4
Rhizopus arrhizus [22] = assay: Antifungal activity against drug-susceptible Rhizopus oryzae UTHSC 03-112 at 5 ug by disk diffusion assay; format: functional; conditions: read-out: DIZ
Outline: (§6)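 Neo-Sensitabs tablet diffusion on Mueller-Hinton agar, following the guidelines for molds. Tablets were 9 mm in diameter and held 5 µg of drug. The read-out was inhibition zone diameter in mm.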

Rhizopus arrhizus [23] = assay: Antifungal activity against drug-susceptible Rhizopus oryzae UTHSC 06-4336 at 5 ug by disk diffusion assay; format: functional; conditions: read-out: DIZ; outline: as §4
Rhizopus arrhizus [24] = assay: Antifungal activity against drug-susceptible Rhizopus oryzae UTHSC 06-3827 at 5 ug by disk diffusion assay; format: functional; conditions: read-out: DIZ; outline: as §4
Rhizopus arrhizus [25] = assay: Antifungal activity against drug-susceptible Rhizopus oryzae UTHSC 03-299 at 5 ug by disk diffusion assay; format: functional; conditions: read-out: DIZ; outline: as §5
Rhizopus arrhizus [26] = assay: Antifungal activity against drug-susceptible Rhizopus oryzae UTHSC 05-3111 at 5 ug by disk diffusion assay; format: functional; conditions: read-out: DIZ; outline: as §4
Rhizopus arrhizus [27] = assay: Antifungal activity against drug-intermediate Rhizopus oryzae UTHSC 04-3109 at 5 ug by disk diffusion assay; format: functional; conditions: read-out: DIZ; outline: as §6
Rhizopus arrhizus [28] = assay: Antifungal activity against drug-susceptible Rhizopus oryzae UTHSC 02-2882 after 24 to 48 hrs; format: functional
Rhizopus arrhizus [29] = assay: Antifungal activity against drug-susceptible Rhizopus oryzae UTHSC 02-439 after 24 to 48 hrs; format: functional
Rhizopus arrhizus [30] = assay: Antifungal activity against drug-susceptible Rhizopus oryzae UTHSC 03-3110 after 24 to 48 hrs; format: functional
Outline: (§7)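 Minimum fungicidal concentration: 20 µl from each microdilution well showing complete inhibition (optically clear) plated on potato dextrose agar, incubated 35°C for 24 to 48 h; MFC taken as lowest drug concentration giving no growth.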

Rhizopus arrhizus [31] = assay: Antifungal activity against drug-susceptible Rhizopus oryzae UTHSC 05-1817 after 24 to 48 hrs; format: functional; outline: as §7
Rhizopus arrhizus [32] = assay: Antifungal activity against drug-intermediate Rhizopus oryzae UTHSC 05-114 after 24 to 48 hrs; format: functional
Rhizopus arrhizus [33] = assay: Antifungal activity against drug-intermediate Rhizopus oryzae UTHSC 03-3165 after 24 to 48 hrs; format: functional
Rhizopus arrhizus [34] = assay: Antifungal activity against drug-susceptible Rhizopus oryzae UTHSC 02-2882 infected in OF1 mouse assessed as increase in mouse survival at 20-30 mg/kg, po bid treated 24 hrs after fungal infection; format: functional, organism-based
Outline: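 Survival model in male OF1 mice, 30 g. Mice were immunosuppressed 1 day before infection with cyclophosphamide 200 mg/kg i.p. plus 5-fluorouracil 150 mg/kg i.v., then infected i.v. via lateral tail vein with 2 × 10^4 CFU in 0.2 ml saline. Oral gavage at 10, 20 or 30 mg/kg BID began 24 h post-challenge for 7 days. Ceftazidime 5 mg/day s.c. was given days 1–7. Groups of 10 were checked daily for 20 days; untreated controls.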

Rhizopus arrhizus [35] = assay: Antifungal activity against drug-susceptible Rhizopus oryzae UTHSC 06-89 infected in OF1 mouse assessed as increase in mouse survival at 20-30 mg/kg, po bid treated 24 hrs after fungal infection; format: functional, organism-based
Rhizopus arrhizus [36] = assay: Antifungal activity against drug-susceptible Rhizopus oryzae UTHSC 06-89 infected in OF1 mouse assessed as reduction in brain fungal load at 10-30 mg/kg, po bid; format: functional, organism-based
Rhizopus arrhizus [37] = assay: Antifungal activity against drug-susceptible Rhizopus oryzae UTHSC 06-89 infected in OF1 mouse assessed as reduction in kidney fungal load at 10-30 mg/kg, po bid; format: functional, organism-based

For `CC[C@@H]([C@H](C)O)n1ncn(-c2ccc(N3CCN(c4ccc(OC[C@@H]5CO[C@@](Cn6cncn6)(c6ccc(F)cc6F)C5)cc4)CC3)cc2)c1=O` [POSACONAZOLE], the MIC (Rhizopus arrhizus [1]) was 0.5 µg/mL (≈ 0.713 µM), the MIC (Rhizopus arrhizus [2]) was 0.25 µg/mL (≈ 0.357 µM) and the MIC (Rhizopus arrhizus [3]) was 1 µg/mL (≈ 1.43 µM). It also gave an MIC (Rhizopus arrhizus [4]) of 0.5 µg/mL (≈ 0.713 µM), an MIC (Rhizopus arrhizus [5]) of 0.25 µg/mL (≈ 0.357 µM) and an MIC (Rhizopus arrhizus [6]) of 0.5 µg/mL (≈ 0.713 µM). For the same molecule, the MIC (Rhizopus arrhizus [7]) was 0.5 µg/mL (≈ 0.713 µM), the MIC (Rhizopus arrhizus [8]) was 0.5 µg/mL (≈ 0.713 µM) and the MIC (Rhizopus arrhizus [9]) was 0.5 µg/mL (≈ 0.713 µM). The MIC (Rhizopus arrhizus [10]) was 1 µg/mL (≈ 1.43 µM), the MIC (Rhizopus arrhizus [11]) was 1 µg/mL (≈ 1.43 µM) and the MIC (Rhizopus arrhizus [12]) was 0.5 µg/mL (≈ 0.713 µM). For the same molecule, the MIC (Rhizopus arrhizus [13]) was 2 µg/mL (≈ 2.85 µM), the MIC (Rhizopus arrhizus [14]) was 2 µg/mL (≈ 2.85 µM) and the zone of inhibition at 5 µg/disc (Rhizopus arrhizus [15]) was 20 mm. It also gave a zone of inhibition at 5 µg/disc (Rhizopus arrhizus [16]) of 20 mm, a zone of inhibition at 5 µg/disc (Rhizopus arrhizus [17]) of 25 mm and a zone of inhibition at 5 µg/disc (Rhizopus arrhizus [18]) of 17 mm. The zone of inhibition at 5 µg/disc (Rhizopus arrhizus [19]) was 25 mm, the zone of inhibition at 5 µg/disc (Rhizopus arrhizus [20]) was 25 mm and the zone of inhibition at 5 µg/disc (Rhizopus arrhizus [21]) was 23 mm. It also gave a zone of inhibition at 5 µg/disc (Rhizopus arrhizus [22]) of 20 mm, a zone of inhibition at 5 µg/disc (Rhizopus arrhizus [23]) of 20 mm and a zone of inhibition at 5 µg/disc (Rhizopus arrhizus [24]) of 18 mm. The zone of inhibition at 5 µg/disc (Rhizopus arrhizus [25]) was 15 mm, the zone of inhibition at 5 µg/disc (Rhizopus arrhizus [26]) was 20 mm and the zone of inhibition at 5 µg/disc (Rhizopus arrhizus [27]) was 14 mm. The MFC (Rhizopus arrhizus [28]) was 0.5 µg/mL (≈ 0.713 µM), the MFC (Rhizopus arrhizus [29]) was 0.5 µg/mL (≈ 0.713 µM) and the MFC (Rhizopus arrhizus [30]) was 1 µg/mL (≈ 1.43 µM). For the same molecule, the MFC (Rhizopus arrhizus [31]) was 2 µg/mL (≈ 2.85 µM), the MFC (Rhizopus arrhizus [32]) was 16 µg/mL (≈ 22.8 µM) and the MFC (Rhizopus arrhizus [33]) was 16 µg/mL (≈ 22.8 µM). For the same molecule, the Activity (Rhizopus arrhizus [34]) was “Active”, the Activity (Rhizopus arrhizus [35]) was “Active” and the Activity (Rhizopus arrhizus [36]) was “Active”. For the same molecule, the Activity (Rhizopus arrhizus [37]) was “Active”.
